# Source: PubChem
# CASP6 VEID inh = inhibitors of human caspase-6; inhibition, % at 12.5 µM; purified caspase-6, Z-VEID-R110 cleavage fluorescence; AID 686996; 350,000 tested, 0.53% active; P55212;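 active = mean inhibition across replicates at least about 35%, with every replicate also reaching that limit, limit read from the data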;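 also: 0% = median of neutral control wells and 100% = no fluorescence left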
# NSD2 inh = inhibitors of human histone methyltransferase NSD2 | O96028 | NSD2 peptide methylation, AlphaScreen, 120 min | inhibition, % at 12.5 µM | 310,000 tested, 0.54% active; in the data active = inhibition above about 50%
# FGF22 binding = FGF22 (human) thermal shift binding; AID 651658; 340,000 tested, 1.5% active; activity (Tm shift, normalised), % at 9.99 µM; recombinant FGF22 thermal shift, SYPRO orange fluorescence; percent of sucrose octasulfate shift, DMSO zero;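 active = mean Tm shift, scaled 0 neutral to 100 positive control, at about 1.3% or above, every replicate too, limit read from the data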
# Target sequence (Q9HCT0 whole entry, looked up): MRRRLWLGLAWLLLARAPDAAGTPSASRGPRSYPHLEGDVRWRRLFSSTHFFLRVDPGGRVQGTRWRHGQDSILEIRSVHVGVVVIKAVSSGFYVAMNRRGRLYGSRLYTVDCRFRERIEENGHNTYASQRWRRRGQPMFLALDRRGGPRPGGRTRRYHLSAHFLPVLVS
# SIRT5 block = sirtuin-5 (human) deacylase inhibition | AID 652115 | inhibition, % at 15 µM | Q9NXA8 | Purified SirT5, succinyl-peptide AMC, trypsin-coupled fluorescence | 330,000 tested, 1.1% active; in the data active = inhibition above about 15%
# UCH37 DUB inh = inhibitors of human deubiquitinating enzyme UCH37. Q9Y5K5. purified proteasome/UCH37, Ub-AMC cleavage fluorescence. inhibition, % (no concentration beside the values). 330,000 tested, 0.33% active;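 active = mean inhibition over replicate wells above about 20%, limit read from the data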;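 also: 0% = compound-free wells with enzyme and 100% = wells lacking proteasome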
#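 Schedule: 30 min plus 25 min, room temperature / Material: human UCH37 within purified proteasomes / Technique: AMC fluorescence intensity at 355/460 nm / Buffer or medium: pH 7.4 Tris-HCl (50 mM) with ovalbumin, ATP-MgCl2, DTT / Controls: wells without proteasome as full block, compound-free enzyme plus substrate as uninhibited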
# Starred values were filed as active, the others as inactive; · = no result given; ! = a repeat was not active. Shown are actives, neighbours in structure and some others; about 2.6% of the full set was active somewhere.
SMILES,CASP6 VEID inh,NSD2 inh,FGF22 binding,SIRT5 block,UCH37 DUB inh
CCC(CC)COC(=O)C1=C(C)NC(=O)NC1c1cc(OC)ccc1OC (stereo not given),68*,-2,0,4,-51
C[C@@H]1CN([C@H](C)CO)C(=O)Cc2cc(NC(=O)Nc3ccc4c(c3)OCO4)ccc2O[C@H]1CN(C)CC1CCCCC1,-3,·,-1,17*,·
CCC(C)NC(=O)c1nc2c(nnn2Cc2ccccc2Cl)c(=O)[nH]1 (stereo not given),-3,2,43*,1,·
O=C(NCCS(=O)(=O)N1CCN(c2ccccc2)CC1)c1ccc(Br)o1,0,-9,0,-2,6
Cc1nn(CC(=O)c2cccc(Cl)c2)c(C)c1[N+](=O)[O-],-1,-2,43*,-1,1
COc1ccc(-n2cnc3cc(C(=O)NCCN4CCOCC4)ccc32)cc1,-1,-1,44*,-3,2
Cc1ccc(C)c(NCC(=O)NNC(=S)Nc2ccccc2)c1,-3,0,0,18*,1
O=C(O)c1cc(N=Nc2c(O)ccc3ccccc23)cc(C(=O)O)c1,10,13,·,4,26*
CC1C=NC(S(=O)(=O)N2CC[C@@H]3[C@H](CO)N(C)c4ccc(-c5ccccc5)cc4[C@@H]32)=N1 (stereo not given in full),-5,·,0,10,·
C[C@H]1CCCCO[C@@H](CN(C)S(=O)(=O)c2ccc(Cl)cc2)[C@@H](C)CN([C@@H](C)CO)C(=O)c2cc(NS(C)(=O)=O)ccc2O1,-5,·,0,-3,·
Cc1ccccc1P(=O)(c1ccccc1)c1ccccc1C,2,-1,44*,·,·
N#CC(=NNc1ccccc1)C(=N)N1CCCCCC1,·,·,·,·,12
Cc1nn(-c2ccccc2)c(Cl)c1C=NNc1nncc(=O)[nH]1,·,·,·,·,4
Cc1ccc(NCC(=O)NN=Cc2cccc(O)c2)cc1,·,·,·,·,1
Cc1nc(SCc2ccc(O)c([N+](=O)[O-])c2)n[nH]1,-1,0,0,0,·
Cc1ccccc1OC(C)C(=O)NC1CCCC1 (stereo not given),·,1,·,·,28*
Cc1ccc(C(NC(=O)N2CCCC2)C(Cl)Cl)cc1F (stereo not given),0,-2,44*,1,2
COCCNc1nc2ccccc2n2cnnc12,3,-4,0,17*,4
COCC#Cc1ccc2c(c1)O[C@H](CN(C)C(=O)c1ccccc1F)[C@H](C)CN([C@H](C)CO)S2(=O)=O,1,·,0,-4,·
O=C(COC(=O)c1ccc(Br)o1)Nc1ncc(Cl)cc1Cl,11,2,0,-1,5
C[C@H]1CN([C@@H](C)CO)C(=O)c2cc(NC(=O)Cn3cnnn3)ccc2O[C@H]1CN(C)CC1CC1,1,·,·,3,·
CCCNC(=O)[C@H]1[C@H](CO)[C@H]2Cn3c(cccc3=O)[C@@H]1N2C(=O)NCCC,-2,·,0,-2,·
COC(=O)[C@H](CC(C)C)NC(=O)Nc1cccc(Br)c1,-3,0,0,1,1
CCC(=O)N1CCC2(CC1)CN(Cc1cccc(F)c1)[C@@H](CO)c1c2c2ccc(OC)cc2n1C,·,·,0,·,·
O=C(Nc1ccc(Cl)cc1)c1ccc2c(c1)S(=O)(=O)c1ccccc1C2=O,3,·,0,·,28*
CCOC(=O)c1cc(=O)[nH]c2ccccc12,-3,-3,43*,-2,-57
COc1ccc(CN(C)C[C@@H]2Oc3ccc(NC(=O)Nc4ccc(OC)cc4)cc3C(=O)N([C@@H](C)CO)C[C@H]2C)cc1,3,·,0,19*,·
C[C@H](CO)N1C[C@H](C)[C@@H](CN(C)Cc2ccc(Oc3ccccc3)cc2)Oc2ccc(NC(=O)CCCN(C)C)cc2C1=O,-73,·,1.2*,-1,·
CC(Cc1ccccc1)=NNC(=O)c1ccc(F)cc1,·,·,·,·,3
Cc1ccc(S(=O)(=O)N(C)C[C@H]2OCc3cn(nn3)CCCC(=O)N([C@@H](C)CO)C[C@@H]2C)cc1,-1,·,0,20*!,·
